Measurements from different studies.
Lines come from different studies, so protocols differ.
Target: Vascular endothelial growth factor receptor 1 (FLT1, Homo sapiens, UniProt P17948)

| SMILES | observed | action | method | tested at | measurement | value |
| --- | --- | --- | --- | --- | --- | --- |
| COc1cc(Nc2cnc(C#N)c(O[C@H](C)CN(C)C)n2)ncc1-c1cnn(C)c1 | enzyme activity | inhibitor | radiometric | 1 µM | remaining activity | 90% |
| CN(c1ncccc1CNc1nc(Nc2ccc3c(c2)CC(=O)N3)ncc1C(F)(F)F)S(C)(=O)=O | enzyme activity | inhibitor |  | 1 µM | inhibition | 80% |
| COc1cc(/C=C/C(=O)CC(=O)/C=C/c2ccc(O)c(OC)c2)ccc1O | enzyme activity | inhibitor |  | 1 µM | activity vs control | 67% |
| CC(C)(C)c1nc2c(s1)c1nc(N)ncc1c1ccc(NS(=O)(=O)c3c(F)cccc3F)c(F)c12 | enzyme activity | inhibitor | radiometric | 1 µM | remaining activity | 111% |
| COc1cc2ncnc(Nc3ccc(Oc4ccccc4)c(C)c3C)c2cc1OC | enzyme activity | inhibitor |  | 1 µM | inhibition | 0% |
| O=C(Nc1cnn(-c2csc(C(=O)NC3COC3)c2)c1)Nc1ccccc1Cl | enzyme activity | inhibitor |  | 5 µM | remaining activity | 101% |
| Cc1ccc(C(=O)Nc2ccc(CN3CCN(C)CC3)c(C(F)(F)F)c2)cc1C#Cc1cnc2cccnn12 | cell-free assay |  |  | 23.5 nM | remaining signal | 33% |
| CCCOc1ccc([C@@H]2[C@@H](C(=O)O)[C@H](c3ccc4c(c3)OCO4)CN2CC(=O)Nc2c(CC)cccc2CC)cc1 | cell-free assay |  | competition with immobilised ligand | 1 µM | remaining binding | 94% |
| CC(C)(O)[C@H]1CC[C@H](Nc2ccc3ncc(-c4cccc(C(F)(F)F)c4)n3n2)CC1 | enzyme activity | inhibitor |  | 1 µM | remaining activity | 92.5% |
| Nc1ncnc2occ(-c3ccc(NC(=O)Nc4cc(C(F)(F)F)ccc4F)cc3)c12 | cell-free assay |  |  | 20 µM | remaining signal | 0.55% |
| CC1CCCN1c1nccc(-c2cnn3ncccc23)n1 (stereo not drawn) | binding |  |  | 1 µM | remaining binding | 100% |
| COc1cc2nccc(Oc3ccc(NC(=O)c4c5n(n(-c6ccc(F)cc6)c4=O)CCCC5)cc3)c2cc1OC | enzyme activity | inhibitor |  | 0.1 µM | inhibition | 23% |
| Cc1ccc(-n2nc(C(C)(C)C)cc2NC(=O)Nc2ccc(OCCN3CCOCC3)c3ccccc23)cc1 | enzyme activity | inhibitor |  | 10 µM | inhibition | 96% |
| Cc1cc(-n2nc(Cc3cc(F)cc(C(F)(F)F)c3)nc2C)ccc1C(N)=O | cell-free assay |  | competition with immobilised ligand | 1 µM | remaining binding | 100% |
| CC/C(=N\NC(=O)NCc1cccc(O)c1)c1ccc(O)c(C)c1O | enzyme activity | inhibitor |  | 0.1 µM | inhibition | 2.5% |
| O=C(O)[C@@H]1[C@@H](Cn2nnc3ccccc3c2=O)CC[C@H]1C(=O)c1ccc(OCCC2CCOCC2)cc1 | cell-free assay |  | competition with immobilised ligand | 1 µM | remaining binding | 100% |
| CCCOc1ccc(OC)c(F)c1C(=O)c1ccc(C(=O)N[C@@H]2CNC[C@H]2NC(=O)c2ccc3[nH]ncc3c2)cc1 | enzyme activity | inhibitor |  | 10 µM | remaining activity | 35% |
| CC(C)(C)C(=O)c1sc(NC2CCCCC2)nc1N | enzyme activity | inhibitor |  | 10 µM | remaining activity | 82% |
| Cc1ccc(Nc2nccc(N(C)c3ccc4c(C)n(C)nc4c3)n2)cc1S(N)(=O)=O | enzyme activity | inhibitor |  | 0.3 µM | inhibition | 100% |
| C[C@H](c1ccc(F)cc1)N(Cc1cccc(C(=O)O)c1)C(=O)c1cnc2ccccc2c1 | cell-free assay |  | competition with immobilised ligand | 1 µM | remaining binding | 100% |
| CNCc1ccc(-c2cc(-c3nc(-c4ccc(S(=O)(=O)C(C)C)cc4)cnc3N)on2)cc1 | enzyme activity | inhibitor |  | 0.4 µM | inhibition | 50% |
| CS(=O)(=O)N1CCCC(NC(=O)[C@H](CCC2CCCCC2)NC(=O)c2ccc(CNc3ncnc4c3nnn4-c3ccccc3)cc2)C1 (stereo partly drawn) | cell-free assay |  | competition with immobilised ligand | 0.1 µM | remaining binding | 86% |
| CCN(CC)CCNC(=O)c1c(C)[nH]c(/C=C2\C(=O)Nc3ccc(F)cc32)c1C | enzyme activity | inhibitor |  | 0.3 µM | inhibition | 99% |
| O=C1Nc2ccc(Cl)cc2C1=Cc1cc(Cl)c(O)c(Cl)c1 | cell-free assay |  |  | 0.5 µM | remaining signal | 85% |
| C[C@@H](c1cccc(C#N)c1)n1cc(Cl)cc(C(N)=O)c1=N | cell-free assay |  | competition with immobilised ligand | 1 µM | remaining binding | 100% |
| Cc1ccc(NC(=O)c2ccc(CN3CCN(C)CC3)cc2)cc1Nc1nc(-c2cccnc2)cs1 | cell-free assay |  |  | 0.5 µM | remaining signal | 96.4% |
| COc1cc(-c2cn(C3CCc4c(F)cccc4N(CC(F)(F)F)C3=O)nn2)ccc1-n1cnc(C)c1 (stereo not drawn) | cell-free assay |  | competition with immobilised ligand | 1 µM | remaining binding | 97% |
| Nc1nc(NC2CCCCC2)sc1C(=O)c1ccccc1 | enzyme activity | inhibitor |  | 10 µM | remaining activity | 57% |
| O=C1NC(=O)c2cc(Nc3ccc(F)cc3)c(Nc3ccc(F)cc3)cc21 | cell-free assay |  |  | 0.5 µM | remaining signal | 81.5% |
| CS(=O)(=O)NCC[C@H](NC(=O)c1cncc2c1cnn2-c1ccc(F)cc1)c1ccnc(S(C)(=O)=O)c1 | cell-free assay |  | competition with immobilised ligand | 1 µM | remaining binding | 90% |
